Measurements as given in ChEMBL document CHEMBL2150929, “Lipidated peptidomimetics with improved antimicrobial activity” (ACS Med Chem Lett, 2012).
In brackets after ≈: the same amount, converted by molar mass. Activity calls are given as the source filed them. No cut-off for these calls is given here.

What was measured:
Escherichia coli [1] = assay: Antimicrobial activity against Escherichia coli JM109 after 24 hrs by broth micro-dilution method; format: functional; conditions: JM109, 24 h
Klebsiella pneumoniae = assay: Antimicrobial activity against Klebsiella pneumoniae ATCC 13383 after 24 hrs by broth micro-dilution method; format: functional; conditions: ATCC 13383, 24 h
[2] = Toxicity in RBC assessed as hemolysis; format: cell-based, Erythrocyte; conditions: for HC10: erythrocyte; for HC50: red blood cells (RBC)
In short: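 Hemolysis of red blood cells measured over a concentration range. H10 and H50 are the concentrations giving 10% and 50% hemolysis.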

Bacillus subtilis = assay: Antimicrobial activity against Bacillus subtilis BR151 after 24 hrs by broth micro-dilution method; format: functional; conditions: BR151, 24 h
[3] = test system: Staphylococcus epidermidis; assay: Antimicrobial activity against methicillin-resistant Staphylococcus epidermidis RP62A after 24 hrs by broth micro-dilution method; format: functional
In short: (§1)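 MIC read as the lowest concentration giving complete inhibition of bacterial growth after 24 h of incubation. Pexiganan and a linear α-AApeptide were run alongside as positive controls.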

Candida albicans = assay: Antimicrobial activity against Candida albicans ATCC 10231 after 48 hrs by broth micro-dilution method; format: functional; conditions: ATCC 10231, 48 h
Enterococcus faecalis = assay: Antimicrobial activity against Vancomycin-resistant Enterococcus faecalis ATCC 700802 after 24 hrs by broth micro-dilution method; format: functional; conditions: ATCC 700802, 24 h; in short: as §1
Staphylococcus aureus = assay: Antimicrobial activity against methicillin-resistant Staphylococcus aureus ATCC 33592 after 24 hrs by broth micro-dilution method; format: functional; conditions: ATCC 33592, 24 h; in short: as §1
Pseudomonas aeruginosa = assay: Antimicrobial activity against Pseudomonas aeruginosa ATCC 27853 after 24 hrs by broth micro-dilution method; format: functional; conditions: ATCC 27853, 24 h
Escherichia coli [4] = assay: Induction of membrane disruption in Escherichia coli JM109 at 10 ug/ml after 2 hrs by Propidium iodide-staining based fluorescence microscopy; format: functional, organism-based
In short: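 E. coli exposed to 10 μg/mL for 2 h, then stained with DAPI, which labels all cells, and propidium iodide, which enters cells with damaged membranes. Red PI fluorescence imaged by fluorescence microscopy against untreated controls.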

Row | Compound | MIC (Escherichia coli [1]) [µg/mL] | MIC (Klebsiella pneumoniae) [µg/mL] | HC10 [2] [µg/mL] | HC50 [2] [µg/mL] | MIC (Bacillus subtilis) [µg/mL] | MIC [3] [µg/mL] | MIC (Candida albicans) [µg/mL] | MIC (Enterococcus faecalis) [µg/mL] | MIC (Staphylococcus aureus) [µg/mL] | MIC (Pseudomonas aeruginosa) [µg/mL] | Activity (Escherichia coli [4])
1 | CCCCCCCCCCCCCCCC(=O)NCCN(C(=O)CCc1ccccc1)[C@@H](CCCCN)C(=O)NCCN(C(=O)CCc1ccccc1)[C@@H](CCCCN)C(=O)NCCN(C(=O)CCc1ccccc1)[C@@H](CCCCN)C(N)=O | > 50 | > 50 | 15 | 150 | 2 (≈ 1.72 µM) | 20 (≈ 17.2 µM) | > 50 | 10 (≈ 8.58 µM) | 8 (≈ 6.86 µM) | > 50 | 
2 | CCCCCCCCCCCCCCCC(=O)NCCN(C(=O)CCCN)[C@@H](Cc1ccccc1)C(=O)NCCN(C(=O)CCCN)[C@@H](Cc1ccccc1)C(=O)NCCN(C(=O)CCCN)[C@@H](Cc1ccccc1)C(=O)NCCN(C(=O)CCCN)[C@@H](Cc1ccccc1)C(=O)NCCN(C(=O)CCCN)[C@@H](Cc1ccccc1)C(N)=O | 4 (≈ 2.45 µM) | 8 (≈ 4.9 µM) | 20 | 250 | 4 (≈ 2.45 µM) | 10 (≈ 6.13 µM) | 4 (≈ 2.45 µM) | 4 (≈ 2.45 µM) | 8 (≈ 4.9 µM) | 12 (≈ 7.35 µM) | Active
3 | CCCCCCCCCCCCCCCC(=O)NCCN(C(=O)CCCN)[C@@H](Cc1ccccc1)C(=O)NCCN(C(=O)CCCN)[C@@H](Cc1ccccc1)C(=O)NCCN(C(=O)CCCN)[C@@H](Cc1ccccc1)C(N)=O | 8 (≈ 7.4 µM) | > 50 | 50 | 300 | 2 (≈ 1.85 µM) | 8 (≈ 7.4 µM) | 3 (≈ 2.77 µM) | 4 (≈ 3.7 µM) | 4 (≈ 3.7 µM) | 20 (≈ 18.5 µM) | 
4 | H-GIGKFLKKAKKFGKAFVKILKK-NH2 [PEXIGANAN] | 8 | 8 | 181 | 495 | 4 | 8 | 124 | 32 | 16 | 8 | 
5 | CCCCCCCCCCCCCCCC(=O)NCCN(C(=O)CCc1ccccc1)[C@@H](CCCCN)C(=O)NCCN(C(=O)CCc1ccccc1)[C@@H](CCCCN)C(N)=O | > 50 | > 50 | > 500 | > 500 | 4 (≈ 4.64 µM) | 15 (≈ 17.4 µM) | 2 (≈ 2.32 µM) | 3 (≈ 3.48 µM) | 8 (≈ 9.28 µM) | > 50 | 
6 | CCCCCCCCCCCCCCCC(=O)NCCN(C(C)=O)[C@@H](C)C(=O)NCCN(C(C)=O)[C@@H](C)C(=O)NCCN(C(=O)CCCN)[C@@H](Cc1ccccc1)C(=O)NCCN(C(=O)CCCN)[C@@H](Cc1ccccc1)C(=O)NCCN(C(=O)CCCN)[C@@H](Cc1ccccc1)C(N)=O | 30 (≈ 21.5 µM) | 8 (≈ 5.74 µM) | 40 | 400 | 2 (≈ 1.43 µM) | 4 (≈ 2.87 µM) | 20 (≈ 14.3 µM) | 4 (≈ 2.87 µM) | 4 (≈ 2.87 µM) | 8 (≈ 5.74 µM) | 
7 | CCCCCCCCCCCCCCCC(=O)NCCN(C(C)=O)[C@@H](C)C(=O)NCCN(C(C)=O)[C@@H](C)C(=O)NCCN(C(=O)CCCN)[C@@H](CCCCN)C(=O)NCCN(C(=O)CCCN)[C@@H](CCCCN)C(=O)NCCN(C(=O)CCCN)[C@@H](CCCCN)C(N)=O | 4 (≈ 2.99 µM) | 20 (≈ 15 µM) | 100 | > 500 | 4 (≈ 2.99 µM) | 10 (≈ 7.48 µM) | 10 (≈ 7.48 µM) | 20 (≈ 15 µM) | 8 (≈ 5.98 µM) | 10 (≈ 7.48 µM) | 
8 | CCCCCCCCCCCCCCCC(=O)NCCN(C(=O)CCC(C)C)[C@@H](CCCCN)C(=O)NCCN(C(=O)CCC(C)C)[C@@H](CCCCN)C(N)=O | > 50 | > 50 | > 500 | > 500 | 2 (≈ 2.52 µM) | 10 (≈ 12.6 µM) | 2 (≈ 2.52 µM) | 1 (≈ 1.26 µM) | 5 (≈ 6.3 µM) | > 50 | 
